# Source: PubChem (Johns Hopkins Ion Channel Center)
# This is a sample that favours compounds with a hit; in the whole collection about 3.5% have one here.
# RGS4 pot = RGS4 potentiation or activation; HEK293 M3R/inducible RGS4, carbachol calcium flux Fluo4; hits give low values; B-score at 10 µM; actives 0.92% (n = 310,000);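 active = B-score of the integrated calcium signal more than 4 SD below the library mean, with starting fluorescence not abnormally high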;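 also: negative B-score means reduced calcium response which marks RGS4 activation or potentiation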
#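 Material: Inducible-RGS4 HEK293 cells carrying M3 receptor; also added: carbachol at ECmax as muscarinic agonist stimulus; incubation: compound preincubation 20 min at room temperature before agonist; signal: Fluo4-AM (2 µM) calcium-flux fluorescence, kinetic read; measure: integrated calcium ratio converted to B score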
# RGS4 block = inhibitors of human RGS4; P49798; HEK293 M3R/RGS4 inducible, Fluo-4 calcium flux; hits give high values; triggered by carbachol at its EC20; B-score at 10 µM; actives 0.45% (n = 310,000); AID 463165;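 active = B-score, a plate-corrected calcium signal, over three deviations above library mean, with baseline fluorescence within five deviations of library mean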;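 also: RGS4 expression induced by doxycycline in cells with stable M3 receptor; B-score is computed from the integrated fluorescence ratio over baseline after carbachol; higher B-score means a larger calcium signal and so more RGS4 inhibition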
# Target sequence (P49798 whole entry, looked up): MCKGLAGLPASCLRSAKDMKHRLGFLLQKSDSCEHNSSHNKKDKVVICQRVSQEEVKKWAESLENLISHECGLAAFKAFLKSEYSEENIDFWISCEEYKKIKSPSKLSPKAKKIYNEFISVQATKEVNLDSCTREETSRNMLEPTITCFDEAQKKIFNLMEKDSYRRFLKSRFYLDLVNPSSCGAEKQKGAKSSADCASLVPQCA
# MrgX1 antagonist = antagonists of human MrgX1 receptor | MRGX1-HEK293 calcium flux, Fluo-4, BAM8-22 antagonism; hits give low values | B-score at 10 µM | actives 1.3% (n = 310,000) | AID 588676;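 active = calcium-response B-score plate-corrected more than 3 library SD below zero, starting fluorescence within 5 deviations, no agonist response on first addition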;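 also: peak minus trough fluorescence over baseline after final BAM8-22 challenge near maximal dose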
# Target sequence (Q96LB2 whole entry, looked up): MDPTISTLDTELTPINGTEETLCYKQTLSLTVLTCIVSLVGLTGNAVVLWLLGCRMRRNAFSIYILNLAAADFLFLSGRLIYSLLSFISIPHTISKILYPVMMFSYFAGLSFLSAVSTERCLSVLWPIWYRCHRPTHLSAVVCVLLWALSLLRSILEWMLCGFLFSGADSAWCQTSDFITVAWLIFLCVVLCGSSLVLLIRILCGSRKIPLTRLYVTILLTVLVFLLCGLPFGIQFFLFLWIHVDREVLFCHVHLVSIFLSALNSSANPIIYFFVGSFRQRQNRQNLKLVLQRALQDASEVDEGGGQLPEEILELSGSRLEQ
# MrgX1 PAM = human MrgX1 positive allosteric modulation, primary screen; actives 0.63% (n = 310,000); Q96LB2; MrgX1-HEK293, Fluo-4 calcium flux, FDSS; hits give high values; B-score at 10 µM;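 active = plate-corrected calcium response at least 3 library SD above typical, normal starting fluorescence, not activating the receptor alone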;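 also: compound read alongside a low EC10 to EC30 dose of BAM8-22 agonist; peak minus trough fluorescence over baseline measured at the second addition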
# MrgX1 ag = agonists of human MrgX1 receptor; Q96LB2; MrgX1-HEK293 cells, Fluo-4 calcium fluorescence, agonist mode; hits give high values; B-score at 10 µM; actives 0.44% (n = 310,000);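 active = calcium response B-score plate-corrected fluorescence ratio at least 3 library SD, with starting fluorescence B-score inside 5 SD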
#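 Material: MrgX1-expressing HEK293 cells / Dosing: compound as first of three additions / Incubation: overnight seeding, then 1 h dark dye loading / Signal: Fluo-4 NW calcium fluorescence / Evaluation: B-scored fluorescence response ratio / Benchmarks: positive and negative control wells on each plate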
# RGS4 inh valid = RGS4 inhibitor validation; HEK293 M3R/RGS4, carbachol calcium Fluo-4 fluorescence; carbachol added at its EC20; 0 = buffer wells, 100 = carbachol control; calcium response, % at 10 µM; shares compounds with RGS4 block; actives 65% (n = 1,700); AID 492999;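 active = duplicate-averaged calcium response above the buffer-only control mean plus 5 SD of those controls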;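 also: integrated fluorescence ratio F max minus min over baseline F0; higher response in RGS4-induced cells means RGS4 inhibition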
# RGS4 uninduced = non-induced cell nonspecific activity of RGS4 inhibitors; actives 20% (n = 1,900); activity (percent), % at 10 µM; AID 493000; shares compounds with RGS4 block; HEK293 M3R non-induced, carbachol calcium Fluo-4; submaximal (EC20) carbachol stimulus; buffer wells 0%, carbachol control wells 100%; call rule not given here;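 also: RGS4 induction absent so cells express M3R without RGS4; higher means more calcium signal and flags a non-specific hit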
# M3R basal Ca ctr = second counter-screen for RGS4 inhibitors: non-induced cells without carbachol. shares compounds with RGS4 block. HEK293 M3R/RGS4 non-induced, Fluo-4 calcium, no carbachol; normalised: buffer wells 0%, carbachol wells 100%. calcium response (agonist-mode artifact), % at 10 µM. actives 22% (n = 1,900). AID 493001;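 active = duplicate-averaged calcium rise in uninduced cells above buffer wells' mean plus 5 SD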
# The depositor's hits bear a star; i = inactive; / = no result given.
SMILES,RGS4 pot,RGS4 block,MrgX1 antagonist,MrgX1 PAM,MrgX1 ag,RGS4 inh valid,RGS4 uninduced,M3R basal Ca ctr
COc1ccc(/C=C/C(=O)c2sc(-c3ccccc3)nc2C)cc1,i,i,i,i,i,/,i,40%*
COC(=O)c1ccccc1NC(=O)COc1ccccc1,i,i,i,i,i,/,/,/
O=C(Cc1ccc(F)cc1)Nc1nc(-c2ccc(F)c(F)c2)cs1,i,i,i,i,i,/,/,/
Cc1c(Cl)cccc1NC(=S)N1CCCCCC1,i,i,i,i,i,/,/,/
COCCOC(=O)/C(=C/c1ccc(OC(=O)c2ccccc2)cc1)C(C)=O,i,15*,i,i,31*,82%*,i,16%*
CCn1c(SCC(=O)Nc2ccc(C(=O)OC)cc2)nc2cccnc21,i,i,i,i,i,/,/,/
CCOC(=O)c1nn(C23CC4CC(CC(C4)C2)C3)c2c1C(=O)N(c1ccc(C)cc1)C2=O,i,5.2*,i,i,i,i,i,100%*
O=C(COC(=O)[C@@H]1CCCN1S(=O)(=O)c1ccc(Cl)cc1)NC12CC3CC(CC(C3)C1)C2,i,i,i,i,i,/,/,/
CC1CCN(c2nc3ccc(C(=O)N4CCN(Cc5ccc6c(c5)OCO6)CC4)cc3s2)CC1,i,i,i,i,i,/,/,/
COc1cccc(-c2nc(C=O)cs2)c1,i,5*,i,i,i,5.0%*,i,i
CC(=O)/C(=N/Nc1cccc(C)c1)N1CCOCC1,i,18*,i,i,i,10%*,58%*,i
Cc1[nH]n(-c2ccccc2)c(=O)c1C(C[N+](=O)[O-])c1ccc(Br)cc1 (stereo not given),i,8.4*,i,6.8*,i,32%*,51%*,28%*
O=C(O)COc1ccc(C(NC(=O)c2c(F)cccc2F)NC(=O)c2c(F)cccc2F)cc1,i,i,i,i,i,/,/,/
Cc1ccc(/C=C/C(=O)NCCc2cccc(Cl)c2)o1,i,6.9*,i,i,i,24%*,i,i
Cc1ccc(NC(=O)CN(C)Cc2nc3c(Br)cc(Br)cc3c(=O)[nH]2)cc1,i,i,i,i,i,/,/,/
CC(=O)c1ccc(NC(=S)N(CCCN(C)C)Cc2ccccc2)cc1,i,i,i,i,i,/,/,/
O=Cc1c(Cl)nc2ccccn2c1=O,i,4.8*,i,i,i,22%*,i,i
CCC(C)N1C(=O)N(c2cccc(Cl)c2)C(C)(O)CC1(C)C (stereo not given),i,i,i,i,i,/,/,/
O=C(c1ccc2c(c1)OCCCO2)c1cccs1,i,i,i,i,i,/,/,/
COCCNC(=S)N(CCO)Cc1cc2cc3c(cc2[nH]c1=O)OCO3,i,i,i,i,i,i,i,i
O=C(O)CSc1nc(-c2ccccc2)nc2c1oc1ccccc12,i,i,i,i,i,i,i,i
Cc1c(/C=N/NC(N)=O)c2ccccn2c1C(=O)c1ccncc1,i,i,i,i,i,/,/,/
Cc1ccc(NC(=O)CN(C)C(=O)COC(=O)CNS(=O)(=O)c2ccc(F)c(F)c2F)cc1,i,i,i,i,i,/,/,/
CCOC(=O)Cc1csc(NC(=S)NC(=O)c2ccc([N+](=O)[O-])cc2)n1,i,i,i,i,i,/,/,/
C=CCNC(=S)NNc1nc2c(c(=O)[nH]1)C1(CCCCC1)Cc1ccccc1-2,i,11*,i,i,i,34%*,i,i
SMILES,RGS4 pot,RGS4 block,MrgX1 antagonist,MrgX1 PAM,MrgX1 ag,RGS4 inh valid,RGS4 uninduced,M3R basal Ca ctr
COc1ccc(C(=O)CCN2CCN(c3ccc(OC)cc3)CC2)cc1,i,i,i,i,i,/,/,/
CCCCc1nc2n[nH]c(N)c2c2c1CSC(C)(C)C2,i,4.7*,i,i,i,i,i,i
COc1cc(/C=C/C(=O)c2c(O)ccc3c(C)cc(=O)oc23)ccc1O,i,i,i,6.7*,i,/,i,i
O=C(c1ccc([N+](=O)[O-])cc1)N(Cc1ccc(Cl)cc1Cl)N1C(=O)CCCC1=O,i,i,i,i,i,/,/,/
O=C(O)C1CCN(c2nc(-c3ccccc3)nc3c2oc2ccccc23)CC1,i,i,i,i,i,/,/,/
CCOC(=O)C1=C(C)n2c(s/c(=C/c3cccc([N+](=O)[O-])c3)c2=O)=NC1c1ccc(O)c(OC)c1 (stereo not given),i,34*,i,i,i,66%*,34%*,20%*
Cc1ccc(C(=O)CC(=O)c2ccccc2)cc1,i,i,i,i,i,/,/,/
CCCCC(CC)CNC(=O)C(=O)c1ccccc1NC(C)=O (stereo not given),i,i,i,i,i,/,/,/
O=C(c1ccco1)N1CCCN(Cc2cn[nH]c2-c2ccc(-c3ccccc3)cc2)CC1,i,4.9*,i,i,i,10%*,i,i
CC(=O)c1ccc(OCc2cc(C(=O)N(C)CCOc3ccc(C)cc3)no2)cc1,i,i,i,i,i,/,/,/
COc1cc(/C=C(/C(=O)c2cccs2)c2nc3ccccc3[nH]2)cc(OC)c1O,i,22*,i,i,i,88%*,41%*,i
CCOC(CCNC(=O)c1cn(CCOC)c(=O)c2c1c1ccccc1n2C)OCC,i,i,i,i,i,/,/,/
COc1ccc(CNc2nc(-c3ccccc3)nn2C(=O)c2ccc([N+](=O)[O-])cc2)cc1,i,i,i,i,i,/,/,/
CCC1(c2ccc(Cl)cc2)NC(=O)N(Cc2ccc(C(=O)OC)cc2)C1=O (stereo not given),i,i,i,i,i,/,/,/
Cn1c2ccccc2c2cc(/C=N/NC(=O)c3cc(O)cc(O)c3)ccc21,-7.2*,i,i,i,i,i,i,i
CCCNC(C)C(=O)Nc1ccccc1C (stereo not given),i,4.8*,i,i,i,6.5%*,i,i
